Source: PubChem (several laboratories)
Myeloid diff MLP: induction of myeloid progenitor differentiation, primary screen, cell-based, flow cytometry, MLPCN library | calls only at 10 µM | ER-HoxA9 myeloid progenitors, lysozyme-GFP differentiation | AID 624256, 2012 | 360,000 tested, 1% active;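 active means normalized GFP-positive differentiation at or above the plate's own cutoff, the solvent-only control mean plus 3 SD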;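 further: cells exposed to compound for four days before flow analysis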
T cell modulator: modulators of CD8 T cell-vesicle binding, primary screen, mouse 2C CD8+ T cells, flow cytometry | response (vesicle binding), % at 7 µM | AID 2052, 2009 | 2C CD8+ T cell-vesicle binding; active compounds read low | 330,000 tested, 0.068% active;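 active means response, share of CD8 T cells binding vesicles, and their 90th percentile fluorescence all below set limits, cut at about 80% in these data, passing the limit was not always enough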;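 further: values below 100% mean blocked vesicle binding to the CD8+ T cells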
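Assay system: 2C TCR transgenic mouse naive CD8+ T cells, MACS-purified | Read-out: CD8+ gate FL2 mean fluorescence as % of same-row positive control | Signal: High-throughput flow cytometry with anti-B7-1 and anti-CD8 staining | Timing: Binding step 1.5 h, 37 °C, antibody labelling 20 min, ice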
NR2E3 ag-1: NR2E3 agonists in two-hybrid cells, primary screen, cell-based, luminescence, CHO-S, Gal4-NCOR/VP16-NR2E3; Photoreceptor-specific nuclear receptor (Homo sapiens), Q9Y5X4; luciferase; inhibition of corepressor binding, % at 3.98 µM; 360,000 tested, 0.35% active;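 active means inhibition above the mean of all tested compounds plus 3 SD, cut at about 70% in these data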;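 further: 0% = DMSO with NR2E3 transfected cells and 100% = cells lacking NR2E3 construct; higher means lower luciferase signal from less NR2E3 corepressor binding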
Target sequence (Q9Y5X4 whole entry, looked up, the tested form may be a part): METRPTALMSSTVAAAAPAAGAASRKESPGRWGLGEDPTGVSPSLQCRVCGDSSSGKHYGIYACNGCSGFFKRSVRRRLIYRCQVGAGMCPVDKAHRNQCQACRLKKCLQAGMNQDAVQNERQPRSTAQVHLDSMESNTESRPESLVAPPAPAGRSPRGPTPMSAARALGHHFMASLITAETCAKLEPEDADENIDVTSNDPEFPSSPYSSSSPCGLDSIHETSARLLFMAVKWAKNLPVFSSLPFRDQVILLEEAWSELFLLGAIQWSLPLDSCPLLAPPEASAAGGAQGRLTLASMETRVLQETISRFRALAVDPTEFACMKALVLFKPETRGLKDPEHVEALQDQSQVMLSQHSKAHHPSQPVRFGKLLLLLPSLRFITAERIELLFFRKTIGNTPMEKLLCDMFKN
NR2E3 ag-2: inhibitors of NR2E3-RetCOR corepressor binding, primary screen, NR2E3 agonist project, biochemical, TR-FRET, GST-NR2E3, biotin-RetCOR; Photoreceptor-specific nuclear receptor (Homo sapiens), Q9Y5X4; 1536-well; inhibition of corepressor binding, % at 4.78 µM; 320,000 tested, 0.12% active; AID 2300, 2010;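 active means percent inhibition above the cutoff of mean plus 3 SD of all tested compounds, set per screening campaign, cut at about 20% in these data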;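 further: 0% = DMSO wells and 100% = biotin wells as full block of FRET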
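Material: NR2E3–RetCOR corepressor complex / Incubation: Compound–protein incubation for 5 h at 4 °C / Dosing: compound at 4.8 µM, single dose / Detection: time-resolved FRET / Benchmarks: high control biotin, low control 0.6% DMSO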
FXN GAA850 act: FXN promoter activators, primary screen, cell-based, luciferase luminescence, HEK293 lucGAA850; HEK293 lucGAA850 FXN promoter luciferase reporter, 24 h; percent of 10 µM SAHA response; activation, % at 6 µM; 360,000 tested, 0.56% active; AID 540364, 2011;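 active means activation above the average of all compounds screened plus 3 SD, cutoff fixed separately per campaign, cut at about 7.5% in these data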;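 further: 0% = DMSO wells and 100% = 10 µM SAHA wells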
The depositor's hits bear a star; i = inactive; ? = inconclusive; . = no result given; + = active, no number. Only some compounds are listed: those with a hit (about 2% of all), similar ones and a draw of the others.

SMILES	Myeloid diff MLP	T cell modulator	NR2E3 ag-1	NR2E3 ag-2	FXN GAA850 act
CCc1nc2c(OCC3COc4ccccc4O3)cccn2c1N(C)C(=O)c1ccccc1F (stereo not given)	i	.	2	.	0
O=S(=O)(NCc1cccs1)c1ccc(Br)cc1	i	i	-31	4	0
CC(=O)Nc1ccc2c(c1)C(C)(C)C(C)N2C (stereo not given)	.	386	.	-2	.
COc1ccc(OCc2cnc(Cl)s2)cc1	i	194	-27	-1	17*
CCN1C(=O)[C@@H]2Cc3c([nH]c4ccccc34)C(c3ccc(OC)cc3)N2C1=S (stereo not given in full)	+	940	-62	1	-7
Cc1occc1-c1nnc(SCC(=O)c2cc3ccccc3oc2=O)o1	i	380	-17	-1	0
COc1cc(-c2coc3c(C(=O)NCc4ccc(C(F)(F)F)cc4)cccc23)ccc1O	i	.	-78	.	-1
COc1cc(C2C(C#N)=C(N)N(c3ccc(F)cc3)C3=C2S(=O)(=O)CC3)ccc1O (stereo not given)	+	321	-39	2	1
CC1=C(C(=O)N2CCOCC2)CC(CC(=O)NCCCN(C)C)C(=O)N1CCC1=CCCCC1 (stereo not given)	i	.	0	.	-2
CCOC(=O)N1CCN(C(=O)COc2ccc(S(=O)(=O)NCc3ccccc3)cc2)CC1	+	307	-2	0	3
Cc1ccccc1-c1nc(-c2ccc(NC(=O)c3ccc4c(c3)OCO4)cc2)no1	+	444	-44	0	-1
Cc1cc(C)cc(NC(=O)C2CCCN(c3ncccn3)C2)c1 (stereo not given)	i	171	-5	4	1
Cn1c(C(=O)NCCN2CCN(c3ccccc3F)CC2)cc2c(=O)n(C)c3ccccc3c21	+	108	-2	3	-2
CCCCc1cc(=O)oc2cc(OC(C)C(=O)NCC3CCC(C(=O)O)CC3)c(Cl)cc12 (stereo not given)	i	236	-32	2	-2
CN1\C(=C/C=C/C=C/C=[N+](C)C)C(C)(C)c2ccccc21	+	.	-11	.	-3
O=C(CCS(=O)(=O)c1ccccc1)NNC(=O)CSc1ccccc1F	i	455	-16	.	0
C[C@@H]1COC(=O)[C@H](Cc2ccc(F)cc2)CC/C=C\C[C@@H](CC(=O)NCCO)C(=O)N1	i	60*	2	.	2
CCc1nc2c(OCCC3CCCCC3)cccn2c1N(C)C(=O)c1ccc(OC)cc1	i	.	-8	.	-1
CCN(C[C@H]1N[C@@](CC)(C(=O)OC)[C@H]2C(=O)N(Cc3ccccc3)C(=O)[C@@H]12)C(=O)c1ccccc1	i	264	-32	.	-1
CC(=O)C(=Cc1ccc(-c2ccccc2)cc1)C(=O)c1ccccc1	i	.	22	.	.
CCc1nc(N)nc(N)c1-c1ccc(Cl)cc1	+	548	-20	6	2
CCOc1ccc(CN2CCNC(=O)C2CC(=O)NCc2csc(C(C)C)n2)cc1 (stereo not given)	?	.	7	.	3
CC1CCCCC1N1CN=C(Nc2nc3ccccc3s2)NC1 (stereo not given)	+	334	9	1	1
Nc1ncnc2c1ncn2[C@@H]1O[C@H](CO)[C@@H](O)[C@H]1O	+	407	20	0	0
COC(=O)C[C@H]1C=C[C@H](NC(=O)Nc2ccccc2F)[C@@H](CO)O1	i	.	.	.	.
Cc1ccc(C)n1Cc1ccc(C(=O)O)cc1	i	205	-38	34*	-2
CN1CCN(C(=O)C2=NOC3(C2)C(=O)Nc2ccccc23)CC1 (stereo not given)	i	.	3	.	.
Cc1ccc(Cl)cc1N1CCN(C(=O)CSc2nnc3n2C(C)(C)Cc2ccccc2-3)CC1	i	259	87*	0	-8
